Data on one compound can be found in ChEMBL document CHEMBL2396611, “Synthesis and mechanism of hypoglycemic activity of benzothiazole derivatives” (J Med Chem, 2013).

Data set [1] has as its target 5'-AMP-activated protein kinase catalytic subunit alpha-2 (Rattus norvegicus) (UniProt Q09137). Briefly: Activation of AMPK in rat L6 cells assessed as ACC phosphorylation at Ser79 at 250 mM after 40 mins by Western blot analysis relative to control. Type of data set: cell-based. An outline of the steps: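 Fully differentiated L6 myotubes, preincubated 3 h with or without 5 μM Compound C. Test agents: compound at 25 μM for 3 h, sorbitol 250 mM for 40 min, AICAR 4 mM for 30 min. Whole-cell lysates probed by Western blot for pSer79-ACC, ACC, pThr642-AS-160, AS-160 and α-tubulin; band densities summarized, n=3, vs respective controls.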
In general terms: Immunoblotting shows a protein as a band on a membrane.

Data set [2] addresses T1, Cytochrome P450 1A2 (Homo sapiens, UniProt P05177).
T1 sequence (P05177 whole entry): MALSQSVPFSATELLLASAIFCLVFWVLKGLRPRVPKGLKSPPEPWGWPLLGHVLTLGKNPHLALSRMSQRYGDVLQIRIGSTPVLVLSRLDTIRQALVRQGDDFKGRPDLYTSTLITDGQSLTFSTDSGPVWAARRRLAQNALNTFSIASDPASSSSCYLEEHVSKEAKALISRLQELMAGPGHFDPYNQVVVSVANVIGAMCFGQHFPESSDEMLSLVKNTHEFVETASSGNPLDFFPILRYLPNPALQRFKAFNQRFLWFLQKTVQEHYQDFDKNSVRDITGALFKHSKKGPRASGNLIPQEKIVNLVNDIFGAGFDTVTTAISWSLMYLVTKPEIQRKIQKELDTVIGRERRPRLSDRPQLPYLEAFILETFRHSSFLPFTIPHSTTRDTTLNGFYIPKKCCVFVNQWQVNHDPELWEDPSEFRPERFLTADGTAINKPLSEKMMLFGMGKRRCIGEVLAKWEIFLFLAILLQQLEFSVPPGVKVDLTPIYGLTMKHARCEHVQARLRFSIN
Kind of data set: Inhibition of CYP1A2 (unknown origin) by luminescent based assay. The class given is ADME.

Chain of 5'-AMP-activated protein kinase catalytic subunit alpha-2 (Rattus norvegicus) (Q09137 whole entry): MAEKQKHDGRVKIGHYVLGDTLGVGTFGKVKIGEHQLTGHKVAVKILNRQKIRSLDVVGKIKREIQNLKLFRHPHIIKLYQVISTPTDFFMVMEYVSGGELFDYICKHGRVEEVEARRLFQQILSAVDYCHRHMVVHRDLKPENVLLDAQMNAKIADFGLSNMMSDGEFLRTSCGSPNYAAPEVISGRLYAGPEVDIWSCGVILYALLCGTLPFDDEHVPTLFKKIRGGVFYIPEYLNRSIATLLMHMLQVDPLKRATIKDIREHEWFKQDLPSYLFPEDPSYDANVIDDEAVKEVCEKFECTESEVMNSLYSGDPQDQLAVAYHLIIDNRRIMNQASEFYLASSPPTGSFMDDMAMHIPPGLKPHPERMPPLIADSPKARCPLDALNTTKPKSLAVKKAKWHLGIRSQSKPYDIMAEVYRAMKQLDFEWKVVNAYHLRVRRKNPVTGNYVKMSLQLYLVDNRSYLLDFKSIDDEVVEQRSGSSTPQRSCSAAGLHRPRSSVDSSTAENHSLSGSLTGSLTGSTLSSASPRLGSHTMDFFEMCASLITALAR

As for `CCOc1ccc2nc(SCc3nc4ccccc4s3)sc2c1`, the fold change (FC) in data set [1] is 2.56. In addition, the “inhibition (INH)” value in data set [2] is given as “Not Active”.
